From ChEMBL document CHEMBL3232794, “Synthesis and evaluation of 2-anilinopyrimidines bearing 3-aminopropamides as potential epidermal growth factor receptor inhibitors” (Eur J Med Chem, 2014)
Activity calls are given as the source filed them. The calls are words filed in the database; no cut-off is given here.

How the values were obtained:
cells [1] = assay type: functional, cell-based; settings: Homo sapiens, HCC827, 72 h
[2] = biological target: Epidermal growth factor receptor (Homo sapiens, UniProt P00533, L858R/T790M); assay type: protein assay
[3] = biological target: Epidermal growth factor receptor (Homo sapiens, UniProt P00533, L858R); assay type: protein assay
cells [4] = assay type: ADME, cell-based; settings: Homo sapiens, 16HBE14o-, 72 h
A549 = test: cells; assay type: functional, cell-based; settings: Homo sapiens, A549, 72 h
NCI-H1975 [5] = test: Antiproliferative activity against human NCI-H1975 cells harboring EGFR L858R/T790M mutant after 72 hrs by MTT assay; assay type: functional, cell-based; settings: NCI-H1975, 72 h
cells [6] = assay type: functional, cell-based; settings: Homo sapiens, BEAS-2B, 72 h
[7] = biological target: Epidermal growth factor receptor (Homo sapiens, UniProt P00533)
A-431 = test: cells; assay type: functional, cell-based; settings: Homo sapiens, A-431, 72 h
[8] = Chemical stability of the compound in buffer solution assessed as compound remaining at 50 uM at pH 9 after 24 hrs by LC-UV analysis; assay type: physicochemical
How it was run: (§1)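 1 mM DMSO stocks diluted to 50 µM final (5% v/v DMSO) in prewarmed 0.01 M PBS pH 7.4 or 0.01 M borate buffer pH 9.0. Incubated at 37 °C for 24 h, mixed with equal volume acetonitrile, analysed by C18 RP-HPLC with UV detection at 281 nm; percent remaining, mean ± SD, n = 3.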

[9] = GSH reactivity assessed as compound remaining at 50 uM after 1 hr at pH 7.4 by LC-UV analysis; assay type: physicochemical; settings: read-out: Activity
How it was run: (§2)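 Freshly prepared thiol (DTT, reduced GSH or L-cysteine; 2 mM) added to PBS pH 7.4 containing test compound, incubated 1 h at 37 °C. Remaining parent measured by HPLC-UV (C18, 281 nm); mean ± SD, n = 3.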

[10] = DTT reactivity assessed as compound remaining at 50 uM after 1 hr at pH 7.4 by LC-UV analysis; assay type: physicochemical; settings: read-out: Activity
How it was run: as §2

Plasma = test: (§3) Stability of the compound in rat plasma assessed as compound remaining at 50 uM at pH 7.4 after 24 hrs by LC-UV analysis; assay type: ADME, cell-free; settings: pH 7.4, 24 h, 50 µM, BLD = below limit of detection
How it was run: (§4)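 Rat plasma diluted to 50% (v/v) with 0.1 M PBS pH 7.4 and spiked with compound from a DMSO stock, then incubated 24 h at 37 °C. Two volumes acetonitrile added, centrifuged (4 °C, 14,000 g, 15 min), supernatant run on RP-HPLC with UV at 281 nm; percent remaining, n = 3.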

[11] = Chemical stability of the compound in buffer solution assessed as compound remaining at 50 uM at pH 7.4 after 24 hrs by LC-UV analysis; assay type: physicochemical; settings: read-out: Stability
How it was run: as §1

[12] = L-cysteine reactivity assessed as compound remaining at 50 uM after 1 hr at pH 7.4 by LC-UV analysis; assay type: physicochemical; settings: read-out: Activity
How it was run: as §2

[13] = system: Epidermal growth factor receptor (Homo sapiens), P00533 [L858R,T790M]; test: Inhibition of EGFR phosphorylation in human H1975 cells harboring EGFR L858R/T790M mutant by Western blotting analysis; assay type: cell-based
How it was run: (§5)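 Lysates (50 µg/lane) separated on 7.5% SDS-PAGE and blotted to nitrocellulose. Probed for total and phospho-EGFR (Tyr1068), Akt (Ser473) and ERK (Thr202/Tyr204) plus β-actin; HRP secondaries with ECL detection.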

[14] = system: Epidermal growth factor receptor (Homo sapiens), P00533 [L858R,T790M]; test: Inhibition of EGFR phosphorylation in human H1975 cells harboring EGFR L858R/T790M mutant at 0.1 uM by Western blotting analysis; assay type: cell-based
How it was run: as §5

NCI-H1975 [15] = test: Induction of NO production in human NCI-H1975 cells harboring EGFR L858R/T790M mutant at 100 uM incubated for 150 mins; assay type: functional, cell-based
How it was run: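 H1975 or 16HBE cells (1 × 10⁶/well) exposed to 100 µM compound for 150 min, then harvested and lysed. Lysates mixed with Griess reagent for 10 min and absorbance read at 540 nm. Nitrite quantified against a […] standard curve, with diluent-treated cells as background.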

NCI-H1975 [16] = test: Antiproliferative activity against human NCI-H1975 cells harboring EGFR L858R/T790M mutant at 5 uM after 72 hrs by MTT assay in presence of 1 to 20 uM haemoglobin NO scavenger; assay type: functional, cell-based; settings: in the assay text read “24 hrs” for “72 hrs”
How it was run: (§6)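 Cells pretreated 1 h with hemoglobin (0, 1, 5, 10 or 20 µM) as NO scavenger, then exposed to 5 µM test compound for 24 h; growth read by MTT assay.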

[17] = system: Epidermal growth factor receptor (Homo sapiens), P00533 [L858R,T790M]; settings: H1975, at 1 µM
H1975 = settings: Homo sapiens, at 1 µM
[18] = biological target: RAC-alpha serine/threonine-protein kinase (Homo sapiens) (UniProt P31749); test: Inhibition of Akt phosphorylation in human H1975 cells harboring EGFR L858R/T790M mutant at 1 uM by Western blotting analysis; assay type: cell-based
How it was run: as §5

HCC827 = test: Antiproliferative activity against gefitinib-sensitive human HCC827 cells bearing EGFR del E746_A750 mutant at 5 uM after 72 hrs by MTT assay in presence of 1 to 20 uM haemoglobin NO scavenger; assay type: functional, cell-based; settings: in the assay text read “24 hrs” for “72 hrs”
How it was run: as §6

[19] = as §3; assay type: ADME, cell-free; settings: pH 7.4, read-out: Stability
How it was run: as §4

Epidermal growth factor receptor (Homo sapiens), P00533 [L858R,T790M], sequence (P00533 whole entry T790M/L858R, looked up): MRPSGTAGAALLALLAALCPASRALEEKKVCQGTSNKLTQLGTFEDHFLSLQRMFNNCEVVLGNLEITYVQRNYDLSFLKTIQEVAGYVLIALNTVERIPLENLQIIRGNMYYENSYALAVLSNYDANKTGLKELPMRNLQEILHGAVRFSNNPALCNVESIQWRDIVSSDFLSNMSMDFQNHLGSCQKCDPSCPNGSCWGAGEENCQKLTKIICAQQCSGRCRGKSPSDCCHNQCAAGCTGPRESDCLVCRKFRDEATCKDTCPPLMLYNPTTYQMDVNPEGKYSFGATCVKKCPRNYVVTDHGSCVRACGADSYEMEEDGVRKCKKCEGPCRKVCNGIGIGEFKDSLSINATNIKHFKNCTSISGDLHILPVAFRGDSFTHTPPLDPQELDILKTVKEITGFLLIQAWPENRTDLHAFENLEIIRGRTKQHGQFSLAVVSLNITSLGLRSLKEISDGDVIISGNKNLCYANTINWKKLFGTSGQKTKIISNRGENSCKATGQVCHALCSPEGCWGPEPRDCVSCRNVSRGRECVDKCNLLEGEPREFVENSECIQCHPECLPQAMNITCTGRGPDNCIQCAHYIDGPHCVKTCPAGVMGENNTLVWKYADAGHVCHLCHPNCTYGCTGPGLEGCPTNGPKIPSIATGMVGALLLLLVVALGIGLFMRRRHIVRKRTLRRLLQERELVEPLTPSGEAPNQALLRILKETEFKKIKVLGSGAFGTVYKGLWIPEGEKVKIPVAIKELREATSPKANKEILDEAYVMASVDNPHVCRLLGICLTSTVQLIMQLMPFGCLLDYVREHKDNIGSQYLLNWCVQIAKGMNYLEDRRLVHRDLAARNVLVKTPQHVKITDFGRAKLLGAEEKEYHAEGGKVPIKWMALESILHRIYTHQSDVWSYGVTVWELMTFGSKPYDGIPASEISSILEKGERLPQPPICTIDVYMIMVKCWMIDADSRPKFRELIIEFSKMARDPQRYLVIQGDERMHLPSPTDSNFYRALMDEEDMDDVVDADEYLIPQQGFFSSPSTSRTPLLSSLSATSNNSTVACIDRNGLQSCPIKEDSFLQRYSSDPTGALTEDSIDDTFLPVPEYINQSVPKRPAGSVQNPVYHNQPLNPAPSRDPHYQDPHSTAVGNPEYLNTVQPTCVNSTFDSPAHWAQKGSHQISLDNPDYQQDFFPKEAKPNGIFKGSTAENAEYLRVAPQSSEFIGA
Epidermal growth factor receptor (Homo sapiens, UniProt P00533), sequence (P00533 whole entry): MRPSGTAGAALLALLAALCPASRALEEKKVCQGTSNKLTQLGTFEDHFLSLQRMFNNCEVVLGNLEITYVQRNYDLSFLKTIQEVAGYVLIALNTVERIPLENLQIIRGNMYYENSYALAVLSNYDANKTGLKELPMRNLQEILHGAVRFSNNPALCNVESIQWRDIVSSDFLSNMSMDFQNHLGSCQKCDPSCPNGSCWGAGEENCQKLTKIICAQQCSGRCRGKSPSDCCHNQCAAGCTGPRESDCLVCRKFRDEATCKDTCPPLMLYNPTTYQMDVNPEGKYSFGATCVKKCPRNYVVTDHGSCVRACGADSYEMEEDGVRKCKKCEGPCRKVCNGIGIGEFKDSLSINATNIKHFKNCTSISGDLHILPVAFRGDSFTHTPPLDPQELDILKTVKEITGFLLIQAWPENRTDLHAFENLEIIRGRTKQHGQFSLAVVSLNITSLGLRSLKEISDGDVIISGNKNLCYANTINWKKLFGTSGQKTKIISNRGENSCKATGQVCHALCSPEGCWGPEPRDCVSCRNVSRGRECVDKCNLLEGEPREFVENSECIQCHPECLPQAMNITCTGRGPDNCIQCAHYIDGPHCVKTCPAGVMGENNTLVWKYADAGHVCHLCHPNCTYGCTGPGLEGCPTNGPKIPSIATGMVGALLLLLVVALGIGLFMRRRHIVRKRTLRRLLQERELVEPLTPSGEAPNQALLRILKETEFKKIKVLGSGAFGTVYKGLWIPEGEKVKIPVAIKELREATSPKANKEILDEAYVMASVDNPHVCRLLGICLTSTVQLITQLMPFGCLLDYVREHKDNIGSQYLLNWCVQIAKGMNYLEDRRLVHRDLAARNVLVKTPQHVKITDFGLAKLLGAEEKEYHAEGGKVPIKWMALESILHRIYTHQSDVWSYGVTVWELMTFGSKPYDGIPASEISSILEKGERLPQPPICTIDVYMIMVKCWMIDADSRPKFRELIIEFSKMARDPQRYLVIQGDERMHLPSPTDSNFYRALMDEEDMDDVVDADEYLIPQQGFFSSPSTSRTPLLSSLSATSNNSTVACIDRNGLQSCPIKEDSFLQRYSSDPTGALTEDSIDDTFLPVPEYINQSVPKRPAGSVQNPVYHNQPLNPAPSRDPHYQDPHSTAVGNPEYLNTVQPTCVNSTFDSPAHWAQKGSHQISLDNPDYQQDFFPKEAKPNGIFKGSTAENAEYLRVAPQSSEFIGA
Epidermal growth factor receptor (Homo sapiens, UniProt P00533, L858R/T790M), sequence (P00533 25-1210 T790M/L858R limits assumed): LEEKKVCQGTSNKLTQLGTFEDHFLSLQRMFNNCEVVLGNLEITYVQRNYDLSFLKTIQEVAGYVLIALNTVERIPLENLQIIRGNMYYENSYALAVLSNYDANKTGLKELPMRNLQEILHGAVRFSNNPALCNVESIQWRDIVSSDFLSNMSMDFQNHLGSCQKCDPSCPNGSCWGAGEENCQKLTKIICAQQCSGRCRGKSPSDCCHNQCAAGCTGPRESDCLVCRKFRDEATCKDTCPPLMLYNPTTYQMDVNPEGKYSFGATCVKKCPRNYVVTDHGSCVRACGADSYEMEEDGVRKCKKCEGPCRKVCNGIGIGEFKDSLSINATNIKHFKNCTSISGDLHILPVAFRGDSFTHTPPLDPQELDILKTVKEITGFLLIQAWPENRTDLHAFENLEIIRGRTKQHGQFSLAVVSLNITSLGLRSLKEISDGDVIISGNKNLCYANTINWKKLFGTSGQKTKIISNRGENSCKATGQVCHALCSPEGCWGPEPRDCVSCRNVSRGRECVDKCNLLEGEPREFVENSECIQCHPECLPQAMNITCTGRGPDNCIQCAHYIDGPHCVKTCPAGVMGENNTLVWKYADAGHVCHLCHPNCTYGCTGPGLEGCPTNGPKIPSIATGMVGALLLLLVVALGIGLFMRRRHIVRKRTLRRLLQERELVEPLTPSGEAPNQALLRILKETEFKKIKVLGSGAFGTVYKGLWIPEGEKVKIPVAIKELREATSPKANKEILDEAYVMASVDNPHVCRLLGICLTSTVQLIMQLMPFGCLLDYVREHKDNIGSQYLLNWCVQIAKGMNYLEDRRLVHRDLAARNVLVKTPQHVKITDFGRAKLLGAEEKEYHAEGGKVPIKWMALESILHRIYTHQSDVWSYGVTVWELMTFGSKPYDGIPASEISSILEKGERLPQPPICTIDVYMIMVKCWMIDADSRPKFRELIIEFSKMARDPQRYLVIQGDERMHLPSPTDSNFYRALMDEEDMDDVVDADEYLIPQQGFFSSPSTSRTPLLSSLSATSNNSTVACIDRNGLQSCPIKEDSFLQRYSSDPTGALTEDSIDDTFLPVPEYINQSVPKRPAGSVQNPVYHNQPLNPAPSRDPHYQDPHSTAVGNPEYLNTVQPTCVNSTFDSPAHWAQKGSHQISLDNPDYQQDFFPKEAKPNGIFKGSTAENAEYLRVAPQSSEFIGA
Epidermal growth factor receptor (Homo sapiens, UniProt P00533, L858R), sequence (P00533 25-1210 L858R limits assumed): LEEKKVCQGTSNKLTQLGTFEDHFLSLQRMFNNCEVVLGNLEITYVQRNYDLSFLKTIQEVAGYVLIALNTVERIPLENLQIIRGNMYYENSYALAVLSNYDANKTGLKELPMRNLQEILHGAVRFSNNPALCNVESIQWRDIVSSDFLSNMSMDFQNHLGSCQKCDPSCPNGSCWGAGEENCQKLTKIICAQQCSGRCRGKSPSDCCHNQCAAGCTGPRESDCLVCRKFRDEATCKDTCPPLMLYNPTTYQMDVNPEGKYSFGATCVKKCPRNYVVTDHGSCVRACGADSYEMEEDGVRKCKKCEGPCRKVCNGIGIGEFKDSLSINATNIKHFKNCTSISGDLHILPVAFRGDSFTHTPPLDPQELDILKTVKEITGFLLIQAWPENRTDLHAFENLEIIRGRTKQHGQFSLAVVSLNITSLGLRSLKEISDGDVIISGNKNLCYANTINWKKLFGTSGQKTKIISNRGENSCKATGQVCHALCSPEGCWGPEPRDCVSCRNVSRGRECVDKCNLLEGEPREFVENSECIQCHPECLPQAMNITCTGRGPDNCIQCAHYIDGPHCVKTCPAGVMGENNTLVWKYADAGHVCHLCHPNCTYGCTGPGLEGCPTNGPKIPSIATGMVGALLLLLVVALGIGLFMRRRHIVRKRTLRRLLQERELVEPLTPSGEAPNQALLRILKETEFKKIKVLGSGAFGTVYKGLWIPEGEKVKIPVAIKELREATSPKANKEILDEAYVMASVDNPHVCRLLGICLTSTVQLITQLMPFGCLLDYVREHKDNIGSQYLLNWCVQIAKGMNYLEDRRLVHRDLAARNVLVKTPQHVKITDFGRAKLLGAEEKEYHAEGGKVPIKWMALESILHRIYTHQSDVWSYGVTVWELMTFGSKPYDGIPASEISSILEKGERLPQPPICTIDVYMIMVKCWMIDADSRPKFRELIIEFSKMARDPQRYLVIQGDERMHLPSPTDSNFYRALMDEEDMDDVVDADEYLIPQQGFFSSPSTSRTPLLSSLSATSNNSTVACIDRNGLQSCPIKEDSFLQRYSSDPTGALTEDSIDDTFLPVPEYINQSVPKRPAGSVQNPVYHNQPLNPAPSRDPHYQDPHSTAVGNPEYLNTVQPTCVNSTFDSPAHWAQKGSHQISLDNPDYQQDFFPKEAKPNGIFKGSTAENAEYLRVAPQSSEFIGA

Row | Structure (SMILES) | IC50 (cells [1]) [nM] | IC50 [2] [nM] | IC50 [3] [nM] | IC50 (cells [4]) [nM] | IC50 (A549) [nM] | IC50 (NCI-H1975 [5]) [nM] | IC50 (cells [6]) [nM] | IC50 [7] [nM] | IC50 (A-431) [nM] | also measured
1 | CCN(CC)CCC(=O)Nc1cccc(Oc2nc(Nc3ccc(N4CCN(C)CC4)cc3OC)ncc2Cl)c1 | 249 | 181 | 818 | 620 | 1000 | 166 | 433 | 877 | 291 | –
2 | C=CC(=O)Nc1cccc(Oc2nc(Nc3ccc(N4CCN(C)CC4)cc3OC)ncc2Cl)c1 | 8 | – | – | – | – | 46 | – | – | – | Stability ([8]; buffer, pH 9, 24 h, 50 µM, BLD = below limit of detection): BLD; remaining at 1 h, 50 µM [9]: 73.5%; remaining at 1 h, 50 µM [10]: 11.3%; Stability (Plasma): BLD; remaining at 24 h, 50 µM [11]: 101%; remaining at 1 h, 50 µM [12]: 12.2%
3 | COc1cc(N2CCN(C)CC2)ccc1Nc1ncc(Cl)c(Oc2cccc(NC(=O)CCN3CCOCC3)c2)n1 | 899 | > 10000 | > 10000 | 3600 | 2620 | 1020 | 2270 | > 10000 | 3910 | –
4 | COc1cc(N2CCN(C)CC2)ccc1Nc1ncc(Cl)c(Oc2cccc(NC(=O)CCN3CCCC3)c2)n1 | 210 | 88 | 427 | 1130 | 1210 | 268 | 1890 | 525 | 804 | –
5 | COc1cc2ncnc(Nc3ccc(F)c(Cl)c3)c2cc1OCCCN1CCOCC1 | – | – | – | – | – | – | – | – | – | Activity (NCI-H1975 [15]): Active; inhibition [18]: inactive

Continued, in another order:

Row | IC50 (cells [1]) [nM] | IC50 [2] [nM] | IC50 [3] [nM] | IC50 (cells [4]) [nM] | IC50 (A549) [nM] | IC50 (NCI-H1975 [5]) [nM] | IC50 (cells [6]) [nM] | IC50 [7] [nM] | IC50 (A-431) [nM] | Structure (SMILES) | also measured
6 | 337 | 2180 | 4530 | 970 | 1120 | 178 | 365 | 10000 | 410 | COc1cc(N2CCN(C)CC2)ccc1Nc1ncc(Cl)c(Oc2cccc(NC(=O)CCN3CCCCC3)c2)n1 | –
7 | 266 | 184 | 804 | 1140 | 923 | 156 | 615 | 638 | 545 | COc1cc(N2CCN(C)CC2)ccc1Nc1ncc(Cl)c(Oc2cccc(NC(=O)CCN(C)C)c2)n1 | –
8 | 130 | 263 | 262 | 2880 | 8250 | 108 | 3370 | 201 | 4470 | COc1cc(N2CCN(C)CC2)ccc1Nc1ncc(Cl)c(Oc2cccc(NC(=O)CCN3CCN(CCOc4no[n+]([O-])c4S(=O)(=O)c4ccccc4)CC3)c2)n1 | inhibition [13]: Dose-dependent effect; inhibition [14]: Active; Activity (NCI-H1975 [15]): Active; inhibition (NCI-H1975 [16]): inactive; inhibition [17]: Active; inhibition (H1975): Active; inhibition [18]: Active; inhibition (HCC827): inactive
9 | 1500 | 4710 | 10000 | 1750 | 1030 | 1040 | 412 | 7440 | 548 | COc1cc(N2CCN(C)CC2)ccc1Nc1ncc(Cl)c(Oc2cccc(NC(=O)CCN3CCN(C)CC3)c2)n1 | –
10 | 799 | 2420 | 5870 | 2060 | 2820 | 931 | 1660 | 2390 | 632 | COc1cc(N2CCN(C)CC2)ccc1Nc1ncc(Cl)c(Oc2cccc(NC(=O)CCN3CCN(CCO)CC3)c2)n1 | remaining at 24 h, 50 µM ([8]; buffer solution, pH 9, read-out: Stability): 81.4%; remaining at 1 h, 50 µM [9]: 100%; remaining at 1 h, 50 µM [10]: 101%; remaining at 24 h, 50 µM [19]: 105%; remaining at 24 h, 50 µM [11]: 99.5%; remaining at 1 h, 50 µM [12]: 101%
11 | 883 | 537 | 2380 | 3700 | 5280 | 1600 | 5780 | 698 | 4530 | CCOC(=O)N1CCN(CCC(=O)Nc2cccc(Oc3nc(Nc4ccc(N5CCN(C)CC5)cc4OC)ncc3Cl)c2)CC1 | –
